According to article PMC6460380 (Heliyon, 2019):
Structures can show the parent of a compound that is named as a salt.

Key:
[1] = tested on: GST enzyme isolated from blueberry fruits (Vaccinium arctostaphylos L.); test: In vitro inhibition of purified blueberry fruit GST by pesticides; assay type: biochemical; conditions: for Ki: Lineweaver-Burk graphs, 1/V versus 1/[GSH]; for Ki / Inhibition type: GSH as substrate; for Inhibition type: from Lineweaver-Burk graphs; for IC50: from activity (%) - pesticide concentration graphs, minimum five concentrations
In short: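 GST purified from ripe berries (stored at -20 °C). The 1 mL assay used 0.1 M K-phosphate pH 7.0, CDNB (25 mM stock in ethanol) and GSH (20 mM stock). It was started with enzyme and absorbance was read for 3 min. Pesticides were tested at ≥5 concentrations against a no-pesticide control set as 100%. Ki and inhibition type came from 1/V versus 1/[GSH] plots.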

[2] = tested on: GST enzyme isolated from blueberry fruits (Vaccinium arctostaphylos L.); test: Kinetic studies of purified blueberry fruit GST with substrates CDNB and GSH; assay type: biochemical; conditions: CDNB 0.05-1.6 mM at fixed GSH 20 mM; GSH 0.05-1.6 mM at fixed CDNB 25 mM
In short: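 The enzyme was blueberry GST purified by Sephadex G-100 gel filtration then GSH-agarose affinity chromatography with GSH gradient elution. Reactions were 1 mL in 0.1 M K-phosphate buffer pH 7.0, with one substrate varied and the other held fixed. The reaction was started by rapid enzyme addition and absorbance was followed spectrophotometrically for 3 min.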

| Molecule | Ki [1] | Inhibition type [1] | IC50 [1] | Inhibition of GST enzyme activity in vitro (in words) [1] | Vmax [2] |
| --- | --- | --- | --- | --- | --- |
| O=C(O)COc1ccc(Cl)cc1Cl [2,4 Dichlorophenoxy acetic acid] | 188 ± 85 µM | competitive | 460 µM | inhibited |  |
| CC(=NC#N)N(C)Cc1ccc(Cl)nc1 [Acetamiprid, N - [(6-chloro-3-pyridyl)methyl] -N′-cyano-N-methyl-acetamidine] | 1560 ± 733 µM | competitive | 4100 µM | inhibited |  |
| CC1(C)C(C=C(Cl)Cl)C1C(=O)OC(C#N)c1cccc(Oc2ccccc2)c1 (centres unmarked) [Cypermethrin, [Cyano-(3-phenoxyphenyl)methyl] 3-(2,2-dichloroethenyl) -2,2-dimethylcyclopropane-1-carboxylate] | 310 ± 88 µM |  | 320 µM | inhibited |  |
| COP(=O)(OC)OC=C(Cl)Cl [Dichlorvos, 2,2-dichlorovinyl dimethyl phosphate] | 17.5 ± 5 µM |  | 24 µM | inhibited |  |
| O=C(O)CNCP(=O)(O)O [Glifosat- izopropilamine salt, glyphosate isopropylamine salt] | 266 ± 100 µM | competitive | 160 µM | inhibited |  |
| O=[N+]([O-])NC1=NCCN1Cc1ccc(Cl)nc1 [Imidacloprid, N-{1 - [(6-Chloro-3-pyridyl)methyl] -4,5-dihydroimidazol-2-yl} nitramide] | 630 ± 283 µM |  | 490 µM | inhibited |  |
| (R) -2- [4- (6-chloro-1,3-benzoxazol-2-yloxy) phenoxy] propionic acid [Fenoxaprop-p-ethyl] | 133 µM | competitive | 230 µM | inhibited |  |
| g-glu-cys-gly [GSH] |  |  |  |  | 0.048 EU/ml |
